Among the data in ChEMBL document CHEMBL1208666, “Novel 6,8-dibromo-4(3H)quinazolinone derivatives of anti-bacterial and anti-fungal activities” (2010) are zone of inhibition and MIC values, retold here.

In assay [1] the test system is Escherichia coli. The assay can be described thus: Antibacterial activity against Escherichia coli O157 at 100 ug/ml after 24 hrs by paper disc diffusion technique. The settings on record: O157, 24 h, read-out: IZ. The format is functional. In general terms: Agar diffusion results depend on both activity and mobility in agar.
Assay [2] relates to Escherichia coli. Nature of the assay: Antibacterial activity against Escherichia coli O157 after 24 hrs by agar streak dilution method. The settings on record: O157, 24 h. The format is functional.
Assay [3] relates to Salmonella typhimurium. The assay can be described thus: Antibacterial activity against Salmonella Typhimurium at 100 ug/ml after 24 hrs by paper disc diffusion technique. The format is functional, Salmonella enterica subsp. enterica serovar Typhimurium. The settings on record: Salmonella enterica, read-out: IZ. Put shortly: (§1)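 Paper disc diffusion on Mueller Hinton agar, autoclaved at 120 °C for 30 min. Medium at 40–50 °C was seeded at 1 ml/100 ml with a 10^5 cfu/ml suspension matched to 0.9 McFarland. It was poured 3–4 mm deep, and discs with compound in DMSO were laid on it. Plates were pre-incubated 1 h at room temperature, then 37 °C for 24 h. The inhibition zone was measured.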

The test system of assay [4] is Salmonella typhimurium. Nature of the assay: Antibacterial activity against Salmonella Typhimurium after 24 hrs by agar streak dilution method. The class given is functional, Salmonella enterica subsp. enterica serovar Typhimurium. The settings on record: Salmonella enterica. Put shortly: (§2)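 Agar streak dilution on Mueller Hinton agar. Compound stock in DMSO was added in graded amounts to molten sterile agar at 40–50 °C. This was poured 3–4 mm deep and left to solidify. Bacterial suspension of about 10^5 cfu/ml was applied to the serially diluted plates. Plates were incubated at 37 °C for 24 h to read the MIC. Strains were food-poisoning isolates from animal byproducts.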

Assay [5] concerns Listeria monocytogenes. Nature of the assay: Antibacterial activity against Listeria monocytogenes at 100 ug/ml after 24 hrs by paper disc diffusion technique. The class given is functional. The settings on record: read-out: IZ. The essentials:
as §1

Assay [6] deals with Listeria monocytogenes. Nature of the assay: Antibacterial activity against Listeria monocytogenes after 24 hrs by agar streak dilution method. The class given is functional. Put shortly: as §2
In assay [7] the test system is Staphylococcus aureus. Nature of the assay: Antibacterial activity against Staphylococcus aureus at 100 ug/ml after 24 hrs by paper disc diffusion technique. The class given is functional. The settings on record: read-out: IZ. The essentials: as §1
Assay [8] has as its system Staphylococcus aureus. Nature of the assay: Antibacterial activity against Staphylococcus aureus after 24 hrs by agar streak dilution method. The format is functional. Put shortly:
as §2

The test system of assay [9] is Pseudomonas aeruginosa. The assay can be described thus: Antibacterial activity against Pseudomonas aeruginosa at 100 ug/ml after 24 hrs by paper disc diffusion technique. The settings on record: read-out: IZ. The format is functional. The essentials:
as §1

The test system of assay [10] is Pseudomonas aeruginosa. Nature of the assay: Antibacterial activity against Pseudomonas aeruginosa after 24 hrs by agar streak dilution method. The format is functional. Put shortly:
as §2

Assay [11] relates to Bacillus cereus. The assay can be described thus: Antibacterial activity against Bacillus cereus at 100 ug/ml after 24 hrs by paper disc diffusion technique. The format is functional. The settings on record: read-out: IZ. Put shortly:
as §1

The test system of assay [12] is Bacillus cereus. The assay can be described thus: Antibacterial activity against Bacillus cereus after 24 hrs by agar streak dilution method. The class given is functional. Put shortly:
as §2

The subject of assay [13] is Candida albicans. The assay can be described thus: Antifungal activity against Candida albicans at 100 ug/ml after 48 hrs by paper disc diffusion technique. The class given is functional. The settings on record: read-out: IZ. Put shortly: (§3)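 Paper disc diffusion on Sabouraud dextrose agar, autoclaved at 120 °C for 30 min. Medium at 40–50 °C was seeded at 1 ml/100 ml with a 10^5 cfu/ml fungal suspension matched to 0.9 McFarland. It was poured 3–4 mm deep, and compound discs in DMSO were applied. Plates were pre-incubated 1 h at room temperature, then 28 °C for 48 h. The inhibition zone was recorded.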

Assay [14] concerns Candida albicans. The assay can be described thus: Antifungal activity against Candida albicans after 48 hrs by agar streak dilution method. The class given is functional. The essentials: (§4)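 Fungal MIC by agar streak dilution on Sabouraud dextrose agar. Compound stock in DMSO was added in graded amounts to molten sterile medium at 40–50 °C. This was poured 3–4 mm deep and left to solidify. Fungal suspension of about 10^5 cfu/ml was applied to the serially diluted plates. Plates were incubated at 37 °C for 48 h.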

The subject of assay [15] is Aspergillus flavus. The assay can be described thus: Antifungal activity against Aspergillus flavus at 100 ug/ml after 48 hrs by paper disc diffusion technique. The class given is functional. The settings on record: read-out: IZ. The essentials: as §3
Assay [16] relates to Aspergillus flavus. Nature of the assay: Antifungal activity against Aspergillus flavus after 48 hrs by agar streak dilution method. The class given is functional. The essentials:
as §4

Values after ≈ are worked out from the molar mass of the structure shown.

The MIC is the smallest concentration in the dilution series that meets the test's criterion for growth inhibition. Read a low MIC as inhibition by little substance. For the compound `Cc1nnc(-c2ccc(-n3c(-c4ccccc4)nc4c(Br)cc(Br)cc4c3=O)cc2)o1`, the zone of inhibition at 100 µg/mL is 14 mm with Escherichia coli [1]; 12 mm in the assay with Salmonella typhimurium [3]; 15 mm in the assay with Listeria monocytogenes [5]; 15 mm in the assay with Staphylococcus aureus [7]; 12 mm in the assay on Pseudomonas aeruginosa [9]; 17 mm with Bacillus cereus [11]. The zone of inhibition at 100 µg/mL in the assay on Candida albicans [13] was 11 mm; with Aspergillus flavus [15], 18 mm. The MIC in the assay with Escherichia coli [2] came to 25 µg/mL (≈ 46.5 µM); against Salmonella typhimurium [4], 50 µg/mL (≈ 92.9 µM); against Listeria monocytogenes [6], 12.5 µg/mL (≈ 23.2 µM); with Staphylococcus aureus [8] it was 12.5 µg/mL (≈ 23.2 µM); against Pseudomonas aeruginosa [10], 50 µg/mL (≈ 92.9 µM); against Bacillus cereus [12] it was 1.56 µg/mL (≈ 2.9 µM). For the same compound, the MIC came out at 25 µg/mL (≈ 46.5 µM) against Candida albicans [14] and 9.5 µg/mL (≈ 17.7 µM) in the assay with Aspergillus flavus [16].

As for `Cc1ccc(C2SCC(=O)N2NC(=O)c2ccc(-n3c(-c4ccccc4)nc4c(Br)cc(Br)cc4c3=O)cc2)cc1` (stereo not drawn), the zone of inhibition at 100 µg/mL in the assay on Escherichia coli [1] is 9 mm; with Salmonella typhimurium [3] it was 15 mm; in the assay on Listeria monocytogenes [5], 10 mm; in the assay with Staphylococcus aureus [7], 10 mm; with Pseudomonas aeruginosa [9], 16 mm; with Bacillus cereus [11] it was 9 mm. In addition, the figures for the zone of inhibition at 100 µg/mL in the assay with Candida albicans [13] and in the assay on Aspergillus flavus [15] were 10 mm and 16 mm, respectively. In addition, the MIC against Escherichia coli [2] was more than 50 µg/mL; against Salmonella typhimurium [4] it was 7 µg/mL (≈ 10.1 µM); against Listeria monocytogenes [6], 50 µg/mL (≈ 72.4 µM); with Staphylococcus aureus [8] it was more than 50 µg/mL; in the assay with Pseudomonas aeruginosa [10] it was 10.1 µg/mL (≈ 14.6 µM); in the assay with Bacillus cereus [12], 50 µg/mL (≈ 72.4 µM). The MIC against Candida albicans [14] was 30 µg/mL (≈ 43.5 µM); against Aspergillus flavus [16] it was 12.5 µg/mL (≈ 18.1 µM).

Consider `COc1ccc(C2SCC(=O)N2NC(=O)c2ccc(-n3c(-c4ccccc4)nc4c(Br)cc(Br)cc4c3=O)cc2)cc1` (stereo not drawn), for which the zone of inhibition at 100 µg/mL stood at 11 mm with Escherichia coli [1]; 12 mm in the assay with Salmonella typhimurium [3]; 11 mm in the assay with Listeria monocytogenes [5]; 10 mm in the assay on Staphylococcus aureus [7]; 11 mm in the assay with Pseudomonas aeruginosa [9]; 18 mm with Bacillus cereus [11]. Besides, the zone of inhibition at 100 µg/mL is 10 mm with Candida albicans [13] and 20 mm in the assay with Aspergillus flavus [15]. Also, the MIC is 45 µg/mL (≈ 63.7 µM) in the assay on Escherichia coli [2]; 40 µg/mL (≈ 56.6 µM) against Salmonella typhimurium [4]; more than 50 µg/mL against Listeria monocytogenes [6]; 45 µg/mL (≈ 63.7 µM) with Staphylococcus aureus [8]; 50 µg/mL (≈ 70.8 µM) in the assay on Pseudomonas aeruginosa [10]; 1.9 µg/mL (≈ 2.69 µM) with Bacillus cereus [12]. For the same compound, the results for the MIC in the assay with Candida albicans [14] and against Aspergillus flavus [16] were 25 µg/mL (≈ 35.4 µM) and 1.56 µg/mL (≈ 2.21 µM), respectively.
